According to PubChem BioAssay:
Inconclusive results are not listed. Active and inactive are the calls of the source.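 How the source made its calls, unless noted: active means inhibition over a set limit, the all-compound mean plus 3 SD, in both replicate runs; inconclusive means over that limit in just one replicate run; inactive means at or under that limit in both runs.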

Key:
[1] = OD615 S. cerevisiae growth inhibition, permissive medium, pilot counter-assay, permissive growth control for S. cerevisiae lifespan shortening project (AID 705;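 active means growth inhibition above 25% in both replicates, a cutoff set 3 SD above the mean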); settings: OD615, 24 h, at 10 µM, active compounds read high
Procedure, shortened: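 System: Engineered DeaD yeast | Buffer or medium: SC raffinose/galactose permissive medium | Doses: 10 µM single dose, 0.25% DMSO | Times: 24 h exposure, 30 °C | Measured by: OD615 turbidity read | Read-out: Yeast growth inhibition indicated by reduced 24 h OD615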

[2] = Restrictive medium S. cerevisiae growth inhibition, OD615, pilot screen of yeast lifespan reduction project, restrictive growth control (AID 706;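 active means growth inhibition above a set limit, 3 SD over mean compound inhibition, in both replicates, cut at about 43% in these data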;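 further: modified DeaD lifespan yeast strain shifted to restrictive glucose medium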); settings: OD615, 48 h, at 10 µM, active compounds read high
Procedure, shortened: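 Assay system: engineered S. cerevisiae DeaD strain; Buffer or medium: CSMM-D glucose medium; Dosing: 10 µM compound, 0.25% DMSO; Times: cell pre-growth 4 h, compound exposure 48 h, 30 °C; Detection: absorbance (optical density) measured at 615 nm.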

[3] = viability gain of MRP-1-high H69AR cells under doxorubicin, pilot screen, MRP-1 activator project, CellTiter-Glo, duplicate (AID 807;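 active means viability increase at or above a cutoff of the median across tested compounds plus 3 SD, cut at about 8.5% in these data, passing the limit was not always enough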;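 further: compound pretreatment 18-22 h then 72 h combined with doxorubicin; 0% = doxorubicin alone and 100% = vehicle without doxorubicin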); settings: H69AR viability with doxorubicin, CellTiter-Glo luminescence; at 10 µM; active compounds read high
[4] = growth suppression of beta-catenin knockout HCT116, pilot screen, human colon tumor cells (AID 823;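 active means cell viability at or below a set limit in both duplicate runs, the limit being the all-compound median minus 4 SD, cut at about 23% in these data, passing the limit was not always enough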;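 further: 0% = wells killed by 20 µM Hyamine and 100% = untreated DMSO cell wells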); settings: CellTiter-Glo, 60 h, at 10 µM, active compounds read low
[5] = growth suppression of PTEN-deleted HCT116, pilot screen, cell-based, HCT116 clonal line, CellTiter-Glo (AID 824;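 active means viability at or below 27.92% in each of two runs, the all-compound median minus 4 SD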;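 further: 0% = 20 µM Hyamine control and 100% = vehicle cell control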); settings: 60 h, at 10 µM, active compounds read low
[6] = inhibitors of the yeast RAM network, pilot screen, dse1pr::URA3 reporter, 5-FOA selection (AID 869);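 further: 0% = DMSO wells with no growth and 100% = 10 µM 1-NA-PP1 with full growth; RAM network block rescues cells from 5-FOA so hits raise OD615 growth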; settings: S. cerevisiae dse1pr::URA3 5-FOA growth, OD615, 2 d; at 10 µM; active compounds read high; strain carries analog-sensitive mutant Cbk1 kinase
[7] = RAM signaling pathway blockade in yeast – S. cerevisiae, Pdr1DBD-CYC8 efflux-inhibited sensitized strain, primary screen (AID 1298;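 active means RAM network inhibition above 8.4% in each of two replicates, 3 SD over the compound average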;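 further: 0% = DMSO untreated cells without growth and 100% = 10 µM 1-NA-PP1 full growth; higher means more yeast growth rescued from 5-FOA killing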); settings: S. cerevisiae cbk1-as DSE1-URA3 strain, 5-FOA growth OD615, 2 d; at 50 µM; active compounds read high

CCCn1nc2ccccc2c1P(=N)(N1CCOCC1)N1CCOCC1
inactive: growth inhibition [1] -7.87% | growth inhibition [2] -23.5% | viability increase [3] -2% | viability [4] 96% | viability [5] 96.8% | inhibition [6] 2.04% | RAM network inhibition [7] 1.45%

Cn1c(=O)[nH]c(=O)c2c1nc(N1CCCCC1)n2CCSc1nc2ccccc2o1
inactive: growth inhibition [1] -4.52% | growth inhibition [2] -1.63% | viability increase [3] -3.7% | viability [4] 90.7% | viability [5] 92.4% | inhibition [6] 1.11% | RAM network inhibition [7] 1.87%

CCOC(=O)c1ccc2ncc(C(=O)OCC)c(NCCCN3CCOCC3)c2c1
inactive: growth inhibition [1] -4.12% | growth inhibition [2] 8.23% | viability increase [3] -5.66% | viability [4] 81.2% | viability [5] 84.5% | inhibition [6] 0.495% | RAM network inhibition [7] 0.57%

CSc1nnc(Cn2c(=O)sc3ccccc32)n1-c1ccccc1C
inactive: growth inhibition [1] -14.4% | growth inhibition [2] -4% | viability increase [3] -2.05% | viability [4] 97.2% | viability [5] 96.7% | inhibition [6] 1.73% | RAM network inhibition [7] 2.76%

Cc1ccc(NC(=O)C(C)N2CCOCC2)c(C(=O)c2ccccc2)c1 (stereo unspecified)
inactive: growth inhibition [1] -11.7% | growth inhibition [2] -12.7% | viability increase [3] -1.7% | viability [4] 100% | viability [5] 99.5% | inhibition [6] 1.09% | RAM network inhibition [7] 3.04%

CCc1cccc(NC(=O)CCS(=O)(=O)c2cccc3nonc23)c1
inactive: growth inhibition [1] 0.64% | growth inhibition [2] -9.32% | viability increase [3] -1.95% | viability [4] 93.8% | viability [5] 95.3% | inhibition [6] 0.47% | RAM network inhibition [7] 2.79%

O=C(O)c1cccc(-n2cnnn2)c1
inactive: growth inhibition [1] 1.37% | growth inhibition [2] 1.52% | viability increase [3] 0.82% | viability [4] 104% | viability [5] 101% | inhibition [6] 1.06% | RAM network inhibition [7] 4.03%

CN(C(=O)c1ccccc1C(=O)c1ccccc1)C1CCS(=O)(=O)C1 (stereo unspecified)
inactive: growth inhibition [1] -8.28% | growth inhibition [2] 3.21% | viability increase [3] -1.54% | viability [4] 96.6% | viability [5] 95.4% | inhibition [6] -0.06% | RAM network inhibition [7] 1.85%

O=C(NC1CCCCCC1)C1CCCN1S(=O)(=O)c1cccc2cccnc12 (stereo unspecified)
inactive: growth inhibition [1] -10.1% | growth inhibition [2] -8% | viability increase [3] -0.87% | viability [4] 90.9% | viability [5] 92.1% | inhibition [6] 0.69% | RAM network inhibition [7] 3.74%

COc1ccccc1S(=O)(=O)Cc1ccc(C(=O)N2CCCC2)o1
inactive: growth inhibition [1] -3.58% | growth inhibition [2] -4.36% | viability increase [3] -1.51% | viability [4] 108% | viability [5] 101% | inhibition [6] 0.935% | RAM network inhibition [7] 0.94%

Cn1c(=O)[nH]c(=O)c2[nH]c(CN3CCN(Cc4ccccc4)CC3)nc21
inactive: growth inhibition [1] -9.19% | growth inhibition [2] -10% | viability increase [3] -0.77% | viability [4] 104% | viability [5] 99.5% | inhibition [6] 0.395% | RAM network inhibition [7] 1.09%

O=C(NCc1cccs1)C1CCCN1S(=O)(=O)c1ccccc1F (stereo unspecified)
inactive: growth inhibition [1] -2.45% | growth inhibition [2] -6.33% | viability increase [3] -0.97% | viability [4] 102% | viability [5] 90.7% | inhibition [6] 0.91% | RAM network inhibition [7] 2.5%

Cc1ccc(-c2nc(CS(=O)CC(=O)NCc3ccccn3)c(C)o2)cc1 (stereo unspecified)
inactive: growth inhibition [1] -5.48% | growth inhibition [2] 7.86% | viability increase [3] -1.49% | viability [4] 92.2% | viability [5] 90.7% | inhibition [6] 0.745% | RAM network inhibition [7] 1.38%

CCOc1cc(CN2CCN(c3cccc(C(F)(F)F)c3)CC2)ccc1O
inactive: growth inhibition [1] -9.48% | growth inhibition [2] -4.3% | viability increase [3] -5.3% | viability [4] 82.7% | viability [5] 82.9% | inhibition [6] 1.4% | RAM network inhibition [7] 0.97%

COc1ccc(C)cc1NC(=O)C1CCCN(S(=O)(=O)c2c(C)noc2/C=C/N(C)C)C1 (stereo unspecified)
inactive: growth inhibition [1] -4.98% | growth inhibition [2] 3.38% | viability increase [3] -0.74% | viability [4] 102% | viability [5] 100% | inhibition [6] -0.18% | RAM network inhibition [7] 4.58%

CCOc1ccc(NC(=O)c2cnc3scc(C)n3c2=O)cc1
inactive: growth inhibition [1] -17.7% | growth inhibition [2] 3.42% | viability increase [3] -1.16% | viability [4] 101% | viability [5] 98.9% | inhibition [6] 2.76% | RAM network inhibition [7] 8.45%

N#Cc1c(-c2ccco2)c2c([nH]c1=S)CCCC2
inactive: growth inhibition [1] 6.88% | growth inhibition [2] -0.73% | viability increase [3] -3.4% | viability [4] 105% | viability [5] 93.8% | inhibition [6] 1.57% | RAM network inhibition [7] 1.82%

Cc1ccc(C2CC(=O)NC(SCc3ccccc3)=C2C#N)o1 (stereo unspecified)
inactive: growth inhibition [1] -12.6% | growth inhibition [2] -9.71% | viability increase [3] -3.75% | viability [4] 85.7% | viability [5] 104% | inhibition [6] -0.825% | RAM network inhibition [7] 0.58%

CCOc1ccc(-n2c(SCC(=O)NCc3ccco3)nc3c(c2=O)SCC3)cc1
inactive: growth inhibition [1] -21.1% | growth inhibition [2] -19.1% | viability increase [3] -3.31% | viability [4] 95.2% | viability [5] 98.4% | inhibition [6] 3.37% | RAM network inhibition [7] 7.34%

CCOc1ccc(N2C(=O)CC(N3CCN(C4CCc5ccccc5C4)CC3)C2=O)cc1 (stereo unspecified)
inactive: growth inhibition [1] 2.08% | growth inhibition [2] 0.34% | viability increase [3] -1.42% | viability [4] 94.6% | viability [5] 93.1% | inhibition [6] 1.93% | RAM network inhibition [7] 1.53%

CCOC(=O)N1CCN(c2nc(C)cc(C(F)(F)F)n2)CC1
inactive: growth inhibition [1] 1.86% | growth inhibition [2] -23.3% | viability increase [3] 2.84% | viability [4] 102% | viability [5] 96.5% | inhibition [6] 2.92% | RAM network inhibition [7] 2.23%

CCOC(=O)Cn1c(=O)oc2cc(S(=O)(=O)N3CCCc4ccccc43)ccc21
inactive: growth inhibition [1] -8.26% | growth inhibition [2] -5.77% | viability increase [3] -1.08% | viability [4] 88.2% | viability [5] 96% | inhibition [6] 2.77% | RAM network inhibition [7] 6.73%

Cc1ccc2c(c1)C(c1ccccc1)N(C(=O)c1ccc(Br)o1)CC(=O)N2 (stereo unspecified)
inactive: growth inhibition [1] -8.12% | growth inhibition [2] -8.66% | viability increase [3] -3.95% | viability [4] 76.4% | viability [5] 77.9% | inhibition [6] -0.275% | RAM network inhibition [7] 2.72%

O=C(Cn1cc2c(n1)CCCC2)NC1CCN(Cc2ccccc2)CC1
inactive: growth inhibition [1] 2.67% | growth inhibition [2] 5.09% | viability increase [3] -1.67% | viability [4] 87% | viability [5] 87% | inhibition [6] 0.965% | RAM network inhibition [7] -0.16%

Cc1cc(C)c(OCC(=O)Nc2cccc(NC(=O)c3ccco3)c2)c(Br)c1
inactive: growth inhibition [1] -3.62% | growth inhibition [2] 4.23% | viability increase [3] -3.03% | viability [4] 56.1% | viability [5] 60.8% | inhibition [6] 0.45% | RAM network inhibition [7] 3.46%

CCOC(=O)c1sc2nc(NC(=O)c3cccs3)sc2c1C
inactive: growth inhibition [1] 5.51% | growth inhibition [2] -2.37% | viability increase [3] -1.92% | viability [4] 92.5% | viability [5] 87.4% | inhibition [6] -0.28% | RAM network inhibition [7] -0.16%

CC(NC(=O)c1ccc(Cl)cc1)C(=O)N1CCCCC1 (stereo unspecified)
inactive: growth inhibition [1] 2.3% | growth inhibition [2] 0.39% | viability increase [3] 0.75% | viability [4] 98% | viability [5] 96.9% | inhibition [6] 2.58% | RAM network inhibition [7] 5.32%

COc1ccc2oc(-c3ccccc3)c(C(N)=O)c2c1
inactive: growth inhibition [1] 2.25% | growth inhibition [2] 11.4% | viability increase [3] -2.49% | viability [4] 99.1% | viability [5] 97.5% | inhibition [6] 0.53% | RAM network inhibition [7] 1.82%

Cc1ccc(OCC(=O)NCc2ccccn2)c(Br)c1
inactive: growth inhibition [1] 2.21% | growth inhibition [2] -9.19% | viability increase [3] -1.45% | viability [4] 97.8% | viability [5] 95% | inhibition [6] 0.22% | RAM network inhibition [7] 0.01%

CC1CCCCN1S(=O)(=O)c1cccc2cccnc12 (stereo unspecified)
inactive: growth inhibition [1] 6.45% | growth inhibition [2] 16.5% | viability increase [3] -3.21% | viability [4] 96.8% | viability [5] 83.7% | inhibition [6] 0.47% | RAM network inhibition [7] 3.59%

CC1C(=O)CC(c2ccccc2)N(C)C1c1ccccc1 (stereo unspecified)
inactive: growth inhibition [1] -16% | growth inhibition [2] -18% | viability increase [3] -4.71% | viability [4] 82.8% | viability [5] 84.1% | inhibition [6] 2.57% | RAM network inhibition [7] 8%

COCCSc1nc2c(c(=O)[nH]c(=O)n2C)n1CCC(C)C
inactive: growth inhibition [1] -19.7% | growth inhibition [2] -18.9% | viability increase [3] -1.88% | viability [4] 103% | viability [5] 97.3% | inhibition [6] 1.55% | RAM network inhibition [7] 2.8%

O=C(NCC1CCCO1)c1ccc(CS(=O)(=O)c2ccc(Br)cc2)o1 (stereo unspecified)
inactive: growth inhibition [1] -9.31% | growth inhibition [2] -13.1% | viability increase [3] -1.53% | viability [4] 97.8% | viability [5] 97.9% | inhibition [6] 1.06% | RAM network inhibition [7] 2.45%
